Measured values of several laboratories.
Target: Tyrosine-protein kinase Srms (SRMS, Homo sapiens, UniProt Q9H3Y6)

Compound | read-out | mode | method | tested at | quantity | value
CC(C)(C)c1nc2c(s1)c1nc(N)ncc1c1ccc(NS(=O)(=O)c3c(F)cccc3F)c(F)c12 | enzyme activity | inhibitor | radiometric | 1 µM | remaining activity | 70%
Nc1ncnc2occ(-c3ccc(NC(=O)Nc4cc(C(F)(F)F)ccc4F)cc3)c12 | cell-free assay | inhibitor | – | 20 µM | remaining signal | 0.8%
Cc1cc(-n2nc(Cc3cc(F)cc(C(F)(F)F)c3)nc2C)ccc1C(N)=O | cell-free assay | – | competition with immobilised ligand | 1 µM | remaining binding | 98%
CC/C(=N\NC(=O)NCc1cccc(O)c1)c1ccc(O)c(C)c1O | enzyme activity | inhibitor | – | 0.1 µM | inhibition | 1.1%
C[S+]([O-])c1ccc(-c2nc(-c3ccncc3)c(-c3ccc(F)cc3)[nH]2)cc1 (stereo not shown) | cell-free assay | – | – | 0.5 µM | remaining signal | 102%
COc1cc2ncnc(Nc3ccc(Oc4ccccc4)cc3C)c2cc1OC | enzyme activity | inhibitor | – | 1 µM | inhibition | 84%
Cc1sc(C(=O)NC2COC2)cc1-n1cc(NC(=O)Nc2c(F)cccc2Cl)cn1 | enzyme activity | inhibitor | – | 10 µM | remaining activity | 104%
Cc1ccc(C(=O)Nc2ccc(CN3CCN(C)CC3)c(C(F)(F)F)c2)cc1C#Cc1cnc2cccnn12 | enzyme activity | inhibitor | – | 23.5 nM | remaining activity | 40%
C[C@H](c1ccc(F)cc1)N(Cc1cccc(C(=O)O)c1)C(=O)c1cnc2ccccc2c1 | cell-free assay | – | competition with immobilised ligand | 1 µM | remaining binding | 100%
CC(C)(O)[C@H]1CC[C@H](Nc2ccc3ncc(-c4cccc(C(F)(F)F)c4)n3n2)CC1 | enzyme activity | inhibitor | – | 1 µM | remaining activity | 96.5%
FC(F)(F)c1ccc2c(c1)nc(-c1cccnc1)n2C1CC1 | cell-free assay | – | competition with immobilised ligand | 1 µM | remaining binding | 95%
O=C1Nc2ccc(Cl)cc2C1=Cc1cc(Cl)c(O)c(Cl)c1 | cell-free assay | – | – | 0.5 µM | remaining signal | 86.3%
Cc1ccc(C(=O)NCc2ccsc2)cc1C#Cc1cn(C(C)C)c2ncnc(N)c12 | enzyme activity | inhibitor | – | 1 µM | activity vs control | 31%
